The full list was thinned out, with hits kept by preference.
H69AR inhibit: growth inhibitors of human H69AR lung tumor cells; 85,000 tested, 6% active; AID 598; H69AR lung tumor viability, ATP luminescence, 72 h; stronger effect = lower value; viability, % at 10 µM;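 active = viability at or below 40%; inactive = viability above 40%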;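 also: multidrug resistant small cell line overexpressing MRP-1 efflux transporter; 100% = mean luminescence of untreated control wells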
bCat KO growth: beta-catenin-lacking colon tumor cell growth suppression; HCT116 beta-catenin knockout viability, CellTiter-Glo, 60 h; stronger effect = lower value; viability, % at 10 µM; 140,000 tested, 1.5% active; AID 818;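 active = viability at or under a set limit, the compound median less 4 SD, cut at about 6% in these data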;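 also: 0% = Hyamine 1622 control at 20 µM and 100% = untreated cell control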
HUVEC prolif 384: human endothelial cell proliferation inhibition; HUVEC proliferation, CellTiter-Glo luminescence, 72 h; stronger effect = lower value; viability, % at 10 µM (by protocol); 86,000 tested, 1.1% active; AID 648;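 active = viability at or below 30%; inactive = viability above 30%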;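 also: 100% = median luminescence of DMSO-only cell control wells on each plate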
Lung fibro prol: blocks proliferation of human lung fibroblasts | AID 719 | 85,000 tested, 1.1% active | LL 47 human lung fibroblast viability, ATP luminescence; stronger effect = lower value | viability, % at 10 µM;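 active = viability at or below 50% in the single dose screen; inactive = viability above 50%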;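 also: compound exposure lasted 72 h before the ATP readout; 100% = median luminescence of untreated cell-only wells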
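Material: human lung fibroblast line LL 47, low passage; Evaluation: viability percentage against median untreated-cell control; Buffer or medium: 15% FBS in IMEM; Incubation: 72 h compound exposure at 37 °C after overnight plating; Dosing: 0.1% DMSO in all compound wells; Measured by: CellTiter-Glo luminescence.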
HCT116 PTEN-null: PTEN-deleted cell growth suppression | 140,000 tested, 1.2% active | viability, % at 10 µM | HCT116 PTEN-null viability, CellTiter-Glo, 60 h; stronger effect = lower value;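 active = viability at or below a set limit, 4 SD under the median of all tested compounds, cut at about 3.7% in these data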;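 also: PTEN knockout HCT116 line with beta catenin targeted HCT116 as companion control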
Numbers without * were called inactive; . = not tested or not shown.

SMILES	H69AR inhibit	bCat KO growth	HUVEC prolif 384	Lung fibro prol	HCT116 PTEN-null
Cc1noc2ncnc(Sc3ccccc3Cl)c12	2.0*	7	18*	68	8
CCOC(=O)CSC1=Nc2ccccc2C2=NC(CC(=O)NCc3ccccc3)C(=O)N12 (stereo not drawn)	97	94	80	95	102
Fc1cccc(Nc2ncnc3c2cnn3-c2ccccc2)c1	14*	.	76	86	.
CCOc1cc(-c2cc(-c3ccc(C)cc3)nc(N)c2C#N)ccc1O	6.9*	8	41	65	7
CC(=O)Nc1cccc(C(=O)/C=C/c2ccc(C)cc2)c1	.	2.7*	.	.	1.9*
CC(C)(C)c1ccc(C(=O)CCCSC2=C(C#N)C(c3ccco3)C3=C(CCCC3=O)N2)cc1 (stereo not drawn)	49	62	68	81	53
Cc1ccc2oc(-c3cccc(NC(=O)c4cc(-n5cnnc5)ccc4Cl)c3)nc2c1	11*	88	58	51	94
COc1ccc(C(=O)Oc2c(CN3CCOCC3)cc(Cl)c3cccnc23)cc1OC	1.5*	.	80	7.2*	.
Cc1ccc(/C(N)=N/OC(=O)c2ccco2)cc1	76	96	84	99	94
O=C(NCCNC(=O)c1cc(OCC(F)(F)F)ccc1OCC(F)(F)F)Nc1ccc(Cl)cc1	.	5.4*	.	.	10
CC(C)NC(=O)c1c2c(nc3ccccc13)CCCC2	33*	96	88	100	96
COc1ccccc1C(=O)N/C(=C/c1ccc(Br)cc1)C(=O)NCCO	.	95	.	.	92
CCc1ccc2[nH]c(=O)c(CN(Cc3ccc4c(c3)OCO4)Cc3nnnn3C3CCCC3)cc2c1	4.8*	40	62	89	27
CCOC(=O)c1c(NC(=O)COc2ncnc3sccc23)sc2c1CCC2	55	84	20*	81	90
CC(C)C1CC(CCNCc2ccc(N(C)C)cc2)(c2ccccc2)CCO1 (stereo not drawn)	.	2.3*	.	.	2.6*
Cn1cc(C(=O)c2ccc(Cl)cc2Cl)cc1C(=O)O	.	101	.	.	101
C=CCn1c(SCC(=O)N2CC(=O)Nc3ccccc32)nc2scc(-c3ccccc3)c2c1=O	26*	55	74	99	52
c1ccc(-n2ncc3c(NCc4ccco4)ncnc32)cc1	28*	55	73	92	58
Cc1[nH]c2ccccc2c1C1(O)C(=O)N(Cc2ccc3c(c2)OCO3)c2ccccc21 (stereo not drawn)	14*	13	80	80	9
CN(C)S(=O)(=O)c1ccc(C(=O)NCCSc2ccccc2)cc1	.	101	.	.	106
COc1ccc(CC(=O)c2ccc(OC)c(OC)c2)cc1	.	96	.	.	102
CC(OC(=O)c1snc(C(=O)NC2CCCCC2)c1N)C(=O)NC1CCCCC1 (stereo not drawn)	23*	88	78	71	82
Cc1nc(-c2ccccc2)cc(N2CCCC2)n1	.	101	.	.	99
Cc1cccnc1NC(=O)c1c(O)c2cccc3c2n(c1=O)CCC3	2.8*	88	75	96	78
COc1cc2[nH]c(=O)n(CCCCCC(=O)N3CCN(c4ccccc4)CC3)c(=O)c2cc1OC	65	80	66	97	68
SMILES	H69AR inhibit	bCat KO growth	HUVEC prolif 384	Lung fibro prol	HCT116 PTEN-null
CCOC(=O)/C(C#N)=C1/C=CN(Cc2ccccc2)C=N1	85	93	86	90	110
Cc1ccc(-c2nc3ccccc3o2)cc1NC(=S)NC(=O)c1cccs1	.	94	.	.	73
CCN1CCN(C(=O)C2CCN(Cc3nc(-c4ccc(Cl)cc4)oc3C)CC2)CC1	106	.	82	88	.
O=C(COC(=O)CCNS(=O)(=O)c1cccc(C(F)(F)F)c1)NC(=O)NC1CCCCC1	.	86	.	.	95
O=C(Nc1ncc([N+](=O)[O-])s1)C1CCN(S(=O)(=O)c2cnc[nH]2)CC1	.	103	.	.	93
N#C/C(=C(/O)COC(=O)CCc1ccc(S(=O)(=O)N2CCOCC2)cc1)c1nc2ccccc2[nH]1	41	5.7*	76	90	4
CCOc1cc(C(=O)Nc2cc(C)ccn2)cc(OCC)c1OCC	77	36	85	96	37
COc1cc(C(C)=O)ccc1COc1ccc(C(=O)OC(C)C(=O)NC(N)=O)cc1OC (stereo not drawn)	.	85	.	.	87
O=c1c2ccccc2n(Cc2ccc(F)cc2)c(=O)n1C1CCCC1	38*	64	96	108	58
N#Cc1c(N)oc(-c2ccco2)c1-c1ccco1	83	5.9*	93	100	12
C=CCc1c(C)c(C#N)c2nc3ccccc3n2c1NCCN(C)C	33*	84	99	96	91
CCOC(=O)CCS(=O)(=O)c1nc(-c2ccccc2)cc(C(F)(F)F)n1	0.8*	90	28*	3.0*	96
O=C(c1ccccc1F)N1CCN(S(=O)(=O)c2ccc3c(c2)OCCO3)CC1	96	88	109	95	92
CC(C)C(=O)NC(=S)Nc1ccc(S(=O)(=O)NC(C)(C)C)cc1	.	86	.	.	85
CC12CCC(c3c(C(=O)O)nn(-c4ccccc4)c31)C2(C)C (stereo not drawn)	85	93	107	98	103
Cc1cc(NC(=O)c2ccc3c(c2)OCCO3)no1	34*	79	85	96	72
O=[N+]([O-])c1ccc(Oc2ccc(F)cc2)c2ccncc12	24*	65	54	73	68
CCOC(=O)N1CCN(C(=O)C(C)N(c2ccc(Oc3ccccc3)cc2)S(C)(=O)=O)CC1 (stereo not drawn)	34*	49	111	.	45
Cn1c(SC2=CS(=O)(=O)c3ccccc32)nc2ccccc21	0.6*	2.5*	43	2.2*	1.4*
Cn1nnnc1Sc1nc(-c2cccnc2)nc2ccccc12	0.0*	.	86	12*	.
Cc1cc2c3c(c1)C(C)(c1ccccc1)CC(C)(C)N3C(=O)C21C(C#N)=C(N)OC2=C1C(=O)CC(C)(C)C2 (stereo not drawn)	19*	35	69	79	21
CCOc1ccccc1NC(=O)c1cccc(NC(=O)c2ccco2)c1	25*	103	58	60	98
COc1cc(C(=O)Nc2cc(C)ccn2)cc(OC)c1OC	79	90	94	104	96
CC(=O)c1ccccc1OCC(O)CN1CCN(C(c2ccccc2)c2ccccc2)CC1 (stereo not drawn)	9.8*	38	69	77	37
CCCCC(=O)Nc1cc(OCC)c(NC(=O)c2ccccc2[N+](=O)[O-])cc1OCC	.	90	.	.	86
SMILES	H69AR inhibit	bCat KO growth	HUVEC prolif 384	Lung fibro prol	HCT116 PTEN-null
N#Cc1cc(-c2ccc(Cl)cc2)cn(Cc2c(Cl)cccc2Cl)c1=O	.	62	.	.	57
CC(=O)CCS(=O)(=O)c1ccc(Oc2ccc(S(=O)(=O)CCC(C)=O)cc2)cc1	1.3*	63	94	11*	78
CN1CCN(Cc2cc(=O)oc3cc4c(cc23)CCC4)CC1	85	79	93	100	92
CC(/C=N/NC(=O)Cn1nccc1C)=C\c1ccc(C(C)C)cc1	.	78	.	.	75
COC(=O)c1sc(-c2ccccc2)cc1NC(=O)c1ccc(OC)cc1	.	3.1*	.	.	6
CCOC(=O)c1c(CSC(=N)N)n(-c2ccc(Br)cc2)c2cc(Br)c(OC(C)=O)cc12	.	1.3*	.	.	1.6*
O=C(Nc1cccc(-c2nc3ncccc3o2)c1)c1cc2ccccc2o1	16*	94	49	108	77

Compound activity deposited in PubChem BioAssay by SRMLSC.
